According to ChEMBL document CHEMBL1129944, “[[(Arylpiperazinyl)alkyl]thio]thieno[2,3-d]pyrimidinone derivatives as high-affinity, selective 5-HT1A receptor ligands” (J Med Chem, 1997):

Experiments:
[1] = target: Serotonin 1a (5-HT1a) receptor/Adrenergic receptor alpha-1 (Rattus norvegicus) (UniProt P15823+P23944+P43140+P19327); experiment: Selectivity for alpha-1-adrenergic receptor to that of 5-HT1A receptor.; format: protein assay
How it was run: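 Ratio of IC50 at α1-adrenoceptors ([3H]prazosin, rat cortex) to IC50 at 5-HT1A receptors ([3H]-8-OH-DPAT, rat hippocampus). Each IC50 came from radioligand displacement curves.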

[2] = target: T1, Adrenergic receptor alpha-1 (Rattus norvegicus, UniProt P15823+P23944+P43140); experiment: In vitro inhibitory concentration against radioligand [3H]prazosin binding to alpha-1 adrenergic receptor in rat cortical membrane.; format: cell membranes
T1 sequence (P15823 whole entry): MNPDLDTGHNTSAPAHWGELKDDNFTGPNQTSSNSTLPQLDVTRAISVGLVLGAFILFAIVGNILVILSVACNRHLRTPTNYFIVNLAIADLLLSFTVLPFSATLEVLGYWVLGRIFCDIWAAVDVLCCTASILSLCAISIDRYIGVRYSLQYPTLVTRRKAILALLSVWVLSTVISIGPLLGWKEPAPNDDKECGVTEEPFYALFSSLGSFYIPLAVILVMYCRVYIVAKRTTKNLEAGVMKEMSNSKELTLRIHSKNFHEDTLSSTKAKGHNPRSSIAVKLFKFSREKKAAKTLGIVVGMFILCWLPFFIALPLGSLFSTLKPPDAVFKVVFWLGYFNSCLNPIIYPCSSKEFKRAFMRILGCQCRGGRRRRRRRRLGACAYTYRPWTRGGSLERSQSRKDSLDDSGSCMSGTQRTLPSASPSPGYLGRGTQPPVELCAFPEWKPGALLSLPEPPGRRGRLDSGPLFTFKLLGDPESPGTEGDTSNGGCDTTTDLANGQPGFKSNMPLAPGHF
T1 sequence (P23944 whole entry): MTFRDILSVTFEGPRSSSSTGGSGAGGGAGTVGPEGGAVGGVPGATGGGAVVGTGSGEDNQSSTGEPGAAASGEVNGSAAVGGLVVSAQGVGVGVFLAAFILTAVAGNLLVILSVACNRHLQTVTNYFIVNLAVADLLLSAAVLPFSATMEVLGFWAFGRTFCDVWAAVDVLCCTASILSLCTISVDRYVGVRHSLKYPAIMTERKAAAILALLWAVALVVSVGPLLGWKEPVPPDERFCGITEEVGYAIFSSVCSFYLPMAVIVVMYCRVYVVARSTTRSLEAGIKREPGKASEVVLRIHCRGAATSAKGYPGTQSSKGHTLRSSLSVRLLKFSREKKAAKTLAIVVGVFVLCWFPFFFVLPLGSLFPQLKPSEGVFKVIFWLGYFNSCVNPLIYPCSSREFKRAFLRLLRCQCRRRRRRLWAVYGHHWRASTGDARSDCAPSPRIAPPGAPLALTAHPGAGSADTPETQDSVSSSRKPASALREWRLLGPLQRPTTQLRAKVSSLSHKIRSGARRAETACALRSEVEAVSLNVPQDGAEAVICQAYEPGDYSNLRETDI
T1 sequence (P43140 whole entry): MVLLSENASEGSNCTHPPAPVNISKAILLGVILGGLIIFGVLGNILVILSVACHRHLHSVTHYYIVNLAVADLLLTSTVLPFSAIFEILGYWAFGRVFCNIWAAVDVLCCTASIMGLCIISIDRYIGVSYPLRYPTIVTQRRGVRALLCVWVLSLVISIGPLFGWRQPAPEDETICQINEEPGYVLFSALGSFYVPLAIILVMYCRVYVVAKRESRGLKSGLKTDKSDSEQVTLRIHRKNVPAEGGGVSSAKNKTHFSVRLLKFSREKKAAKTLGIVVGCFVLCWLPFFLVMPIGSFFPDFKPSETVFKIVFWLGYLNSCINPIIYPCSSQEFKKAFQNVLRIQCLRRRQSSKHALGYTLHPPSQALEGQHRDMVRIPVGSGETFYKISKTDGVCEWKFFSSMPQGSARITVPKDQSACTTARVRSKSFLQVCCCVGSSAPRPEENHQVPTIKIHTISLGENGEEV
How it was run: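 Male CRL:CD(SD)BR-COBS rats (~150 g) were decapitated. Cortex was homogenized in 50 mM Tris-HCl pH 7.4, spun at 50000g, given 10 min at 37 °C and washed. Incubation buffer had 0.1% ascorbic acid and 10 μM pargyline. GF/B filtration and scintillation counting; IC50 from dose-inhibition curves.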

[3] = target: Adrenergic receptor alpha-1 (Rattus norvegicus) (UniProt P15823+P23944+P43140); experiment: Compound at 10E-5 M was tested in vitro for the inhibition of radioligand [3H]-prazosin binding to Alpha-1 adrenergic receptor in rat cortical membrane; format: cell membranes
[4] = target: T2, 5-hydroxytryptamine receptor 1A (Rattus norvegicus, UniProt P19327); experiment: In vitro inhibitory concentration against radioligand [3H]8-OH-DPAT binding to 5-hydroxytryptamine 1A receptor in rat hippocampal membrane.; format: cell membranes, Hippocampus
T2 sequence (P19327 whole entry): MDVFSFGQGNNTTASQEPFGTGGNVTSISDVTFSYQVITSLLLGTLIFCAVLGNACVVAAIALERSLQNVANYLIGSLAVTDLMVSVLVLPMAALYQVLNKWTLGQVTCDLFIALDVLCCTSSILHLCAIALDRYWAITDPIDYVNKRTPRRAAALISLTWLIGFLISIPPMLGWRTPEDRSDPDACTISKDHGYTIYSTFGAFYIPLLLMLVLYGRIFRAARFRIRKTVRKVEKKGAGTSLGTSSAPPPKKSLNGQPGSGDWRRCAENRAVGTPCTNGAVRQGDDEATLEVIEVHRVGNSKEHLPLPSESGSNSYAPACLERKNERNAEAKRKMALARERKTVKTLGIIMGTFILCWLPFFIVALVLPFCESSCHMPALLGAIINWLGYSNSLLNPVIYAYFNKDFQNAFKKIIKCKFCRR
How it was run: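 Rat hippocampal membranes (male SD rats, ~150 g) were washed in 50 mM Tris-HCl pH 7.4, including 10 min at 37 °C. Incubation buffer contained 4 mM CaCl2 and 10 μM pargyline. Filtered onto GF/B and counted; 50% inhibitory concentration from fitted curves.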

[5] = target: T3, 5-hydroxytryptamine receptor 1A (Rattus norvegicus) (UniProt P19327); experiment: Compound at 10E-5 M was tested in vitro for the inhibition of radioligand [3H]8-OH-DPAT binding to 5-hydroxytryptamine 1A receptor in rat hippocampal membrane; format: cell membranes; settings: Hippocampus
T3 sequence (whole entry): T2 sequence (P19327 whole entry)

| SMILES | Selectivity [1] | IC50 [2] [nM] | inhibition [3] [%] | IC50 [4] [nM] | inhibition [5] [%] |
| --- | --- | --- | --- | --- | --- |
| Oc1nc(SCCCN2CCN(c3cccc4ccccc34)CC2)nc2sc(-c3ccccc3)cc12 | 1 | 2454 | – | – | – |
| NCCc1c[nH]c2ccc(O)cc12 | – | – | < 50 | – | – |
| COc1ccccc1N1CCN(CCCSc2nc(O)c3cc(-c4ccccc4)sc3n2)CC1 | 0.6 | 224 | – | 386 | – |
| COc1ccccc1N1CCN(CCCn2c(SC)nc3sc4c(c3c2=O)CCCC4)CC1 | 0.2 | 95 | – | 511 | – |
| Cc1sc2nc(SCCCN3CCN(c4ccccc4Cl)CC3)nc(O)c2c1C | 0.35 | 161 | – | – | – |
| Cc1sc2nc(SCCCN3CCN(c4ccc(Cl)cc4)CC3)nc(O)c2c1C | – | – | < 50 | – | < 50 |
| COc1ccccc1N1CCN(CCCSc2nc(O)c3c4c(sc3n2)CCCC4)CC1 | 0.6 | 38 | – | – | – |
| COc1ccccc1N1CCN(CCCSc2nc3sc4c(c3c(=O)n2N)CCCC4)CC1 | 30 | 39 | – | 1.3 | – |
| Oc1nc(SCCCN2CCN(c3ncccn3)CC2)nc2sc3c(c12)CCCC3 | 3.5 | 1814 | – | 505 | – |
| Cc1ccc(N(CC2=NCCN2)c2cccc(O)c2)cc1 | – | – | – | – | < 50 |
| COc1ccccc1N1CCN(CCCSc2nc3ccccc3c(=O)n2N)CC1 | 8 | 4 | – | 0.5 | – |
| O=c1[nH]c(SCCCN2CCN(c3cccc4ccccc34)CC2)nc2sc3c(c12)CCCC3 | – | – | – | 371 | – |
| O=c1[nH]c(SCCCN2CCN(c3ccccc3Cl)CC2)nc2sc3c(c12)CCCC3 | – | – | – | 943 | – |
| Oc1nc(SCCCN2CCN(c3ccccc3Cl)CC2)nc2sc3c(c12)CCCC3 | 0.2 | 168 | – | – | – |
| COc1ccccc1N1CCN(CCSc2nc3sc4c(c3c(=O)[nH]2)CCCC4)CC1 | – | – | – | 97 | – |
| Cc1sc2nc(SCCCN3CCN(c4cccc(Cl)c4)CC3)nc(O)c2c1C | 0.3 | 299 | – | 986 | – |
| O=c1[nH]c(SCCCN2CCN(c3cccc4ccccc34)CC2)nc2sc(-c3ccccc3)cc12 | – | – | – | 2010 | – |
| COc1ccccc1N1CCN(CCCSc2nc3sccc3c(=O)n2N)CC1 | 2 | 2.9 | – | 1.2 | – |
| Oc1nc(SCCCN2CCN(c3cccc4ccccc34)CC2)nc2sc3c(c12)CCCC3 | 1 | 445 | – | – | – |

| SMILES | Selectivity [1] | IC50 [2] [nM] | inhibition [3] [%] | IC50 [4] [nM] | inhibition [5] [%] |
| --- | --- | --- | --- | --- | --- |
| COc1ccccc1N1CCN(CCCSc2nc3sc(C)c(C)c3c(=O)n2C)CC1 | 9 | 27 | – | 3 | – |
| Cc1sc2nc(SCCCN3CCN(c4ccccc4Cl)CC3)[nH]c(=O)c2c1C | – | – | – | 460 | – |
| Cc1sc2nc(SCCCN3CCN(c4ncccn4)CC3)nc(O)c2c1C | 5 | 1098 | – | – | – |
| Cc1sc2[nH]c(=S)n(N)c(=O)c2c1C | – | > 10000 | – | – | < 50 |
| COc1ccccc1N1CCN(CCCSc2nc3sc(C)c(C)c3c(=O)n2Nc2ccccc2)CC1 | 0.06 | 32 | – | 497 | – |
| COc1ccccc1N1CCN(CCCSc2nc(O)c3c(C)c(C)sc3n2)CC1 | 2 | 40 | – | 24 | – |
| COc1ccccc1N1CCN(CCc2nn3c(=O)c4c(C)c(C)sc4nc3s2)CC1 | 3 | 125 | – | 42 | – |
| COc1ccccc1N1CCN(CCCOc2nc(SC)nc3sc4c(c23)CCCC4)CC1 | 0.05 | 75 | – | 1420 | – |
| Cc1sc2nc(SCCCN3CCN(c4cccc5ccccc45)CC3)nc(O)c2c1C | 2.5 | 886 | – | – | – |
| COc1ccccc1N1CCN(CCSc2nc(O)c3c4c(sc3n2)CCCC4)CC1 | 0.2 | 20 | – | – | – |
| Cc1sc2nc(SCCCN3CCN(c4cccc5ccccc45)CC3)[nH]c(=O)c2c1C | – | – | – | 355 | – |
| Cc1sc2nc(SCCCN3CCN(c4ncccn4)CC3)[nH]c(=O)c2c1C | – | – | – | 226 | – |
| COc1ccccc1N1CCN(CCCSc2nc3sc4c(c3c(=O)[nH]2)CCCC4)CC1 | – | – | – | 59 | – |
| COc1ccccc1N1CCN(CCCSc2nc(O)c3c(n2)sc2ccccc23)CC1 | 2 | 91 | – | 46 | – |
| COc1ccccc1N1CCN(CCCSc2nc3sc4c(c3c(=O)n2C)CCCC4)CC1 | 9 | 64 | – | 7 | – |
| Cc1sc2nc(SCCCN3CCN(c4ccccc4)CC3)n(N)c(=O)c2c1C | 13 | 43 | – | 3.3 | – |
| COc1ccc(N2CCN(CCCSc3nc(O)c4c(C)c(C)sc4n3)CC2)cc1 | – | – | < 50 | – | < 50 |
| Cc1sc2nc(SCCCN3CCN(c4ncccn4)CC3)n(C)c(=O)c2c1C | 31 | 2030 | – | 65 | – |
